Reference: ChEMBL document CHEMBL2385032, “Dual-functional abeo-taxane derivatives destabilizing microtubule equilibrium and inhibiting NF-κB activation” (2013)
Active and inactive are the calls of the source. No cut-off for these calls is given here.

Columns and labels:
[1] = system: RXF 393; test: Cytotoxicity against human RXF393 cells; type: functional
Outline: (§1)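 NCI-60 human tumor cell line screen run by standard NCI protocol: single-dose prescreen at 10 μM, then multi-dose testing of compounds giving over 50% growth inhibition; GI50 = concentration for 50% growth inhibition.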

[2] = system: HEK-293T; test: Inhibition of TNF-alpha induced NF-kapppaB activation in HEK293T cells at 0.62 uM incubated 1 hr prior to TNF-alpha addition measured after 18 hrs by luciferase reporter gene assay; type: cell-based; details: Homo sapiens
Outline: (§2)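 HEK 293T cells transiently transfected 12 h with pNFκB-luc and pRL-TK, pretreated 1 h with compound (0.31–2.50 μM) or DMSO, then stimulated with TNF-α 25 ng/mL for 18 h; firefly and Renilla luciferase read by dual-luciferase assay. Data from one of three independent experiments.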

[3] = system: HCT-116; test: Induction of apoptosis in human HCT116 cells at 1 uM after 24 hrs by AnnexinV-FITC/PI staining-based flow cytometry; type: functional
[4] = system: HEK-293T; test: Inhibition of TNF-alpha induced NF-kapppaB activation in HEK293T cells at 1.25 uM incubated 1 hr prior to TNF-alpha addition measured after 18 hrs by luciferase reporter gene assay; type: cell-based; details: Homo sapiens; outline: as §2
[5] = system: HCT-116; test: Induction of apoptosis in human HCT116 cells assessed as late apoptotic cells at 1 uM after 24 hrs by AnnexinV-FITC/PI staining-based flow cytometry (reference value: 2.53 %); type: functional
[6] = system: HEK-293T; test: Inhibition of TNF-alpha induced NF-kapppaB activation in HEK293T cells at 0.31 uM incubated 1 hr prior to TNF-alpha addition measured after 18 hrs by luciferase reporter gene assay; type: cell-based; details: Homo sapiens; outline: as §2
[7] = system: T47D; test: Cytotoxicity against human T47D cells; type: functional; outline: as §1
[8] = system: HCT-116; test: Induction of apoptosis in human HCT116 cells assessed as early apoptotic cells at 2 uM after 24 hrs by AnnexinV-FITC/PI staining-based flow cytometry (reference value: 2.17 %); type: functional
[9] = system: HCT-116; test: Cell cycle arrest in human HCT116 cells assessed as accumulation at G0/G1 phase at 1 uM after 12 hrs by propidium iodide staining-based FACS analysis (reference value: 54.63 to 55.88 %); type: functional
[10] = system: HCT-116; test: Cell cycle arrest in human HCT116 cells assessed as accumulation at G2/M phase after 12 hrs by propidium iodide staining-based FACS analysis; type: functional
[11] = molecular target: Tubulin (Homo sapiens) (UniProt P68371+Q9H4B7+P0DPH7+P68366+Q13509+Q71U36+P04350+Q3ZCM7+P07437+P68363+Q9BQE3+Q6PEY2+Q13885+Q9BVA1+Q9BUF5); test: Inhibition of tubulin (unknown origin) polymerization assessed as destabilization of microtubule at 15 uM by fluorescence assay; type: protein-complex assay
Outline: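 Cell-free tubulin polymerization kit; tubulin mixed with DMSO control, 500 μM CaCl2, 3 μM paclitaxel or test compounds at 15 or 30 μM; polymerization followed kinetically by fluorescence, excitation 340 nm, emission 420 nm, in a temperature-regulated fluorimeter. Three independent experiments in triplicate.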

[12] = system: HCT-116; test: Induction of apoptosis in human HCT116 cells assessed as early apoptotic cells at 1 uM after 24 hrs by AnnexinV-FITC/PI staining-based flow cytometry (reference value: 2.17 %); type: functional
[13] = system: NCI-H322M; test: Cytotoxicity against human NCI-H322M cells; type: functional; outline: as §1
[14] = system: MOLT-4; test: Cytotoxicity against human MOLT4 cells; type: functional; outline: as §1
[15] = system: HCT-116; test: Induction of apoptosis in human HCT116 cells assessed as late apoptotic cells at 2 uM after 24 hrs by AnnexinV-FITC/PI staining-based flow cytometry (reference value: 2.53 %); type: functional
[16] = system: HCT-116; test: Cell cycle arrest in human HCT116 cells assessed as accumulation at G0/G1 phase at 2 uM after 12 hrs by propidium iodide staining-based FACS analysis (reference value: 54.63 to 55.88 %); type: functional
[17] = system: LOX IMVI; test: Cytotoxicity against human LOXIMVI cells; type: functional
[18] = system: OVCAR-3; test: Cytotoxicity against human OVCAR3 cells; type: functional; outline: as §1
[19] = system: HCT-116; test: Cell cycle arrest in human HCT116 cells assessed as accumulation at S phase at 1 uM after 12 hrs by propidium iodide staining-based FACS analysis (reference value: 20.48 to 23.62 %); type: functional
[20] = system: HCT-116; test: Cell cycle arrest in human HCT116 cells assessed as accumulation at G2/M phase at 1 uM after 12 hrs by propidium iodide staining-based FACS analysis (reference value: 20.40 to 22.32 %); type: functional
[21] = system: HCT-116; test: Cell cycle arrest in human HCT116 cells assessed as reduction in G0/G1 phase after 12 hrs by propidium iodide staining-based FACS analysis; type: functional
[22] = system: HCT-116; test: Induction of apoptosis in human HCT116 cells at 2 uM after 24 hrs by AnnexinV-FITC/PI staining-based flow cytometry; type: functional
[23] = system: HEK-293T; test: Inhibition of TNF-alpha induced NF-kapppaB activation in HEK293T cells incubated 1 hr prior to TNF-alpha addition measured after 18 hrs by luciferase reporter gene assay; type: cell-based; details: Homo sapiens; outline: as §2
[24] = organism: Homo sapiens; test: Induction of microtubule depolymerization in human PC3 interphase cells at 2 uM after 24 hrs by DAPI staining-based immunofluorescence microscopic analysis; type: cell-based
Outline: (§3)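 PC-3 cells grown on chamber slides 36 h, then treated 24 h (test agents 2, 5 or 10 μM; reference agents 200 nM); fixed in 4% paraformaldehyde, permeabilized with 0.5% Triton X-100, stained with anti-α-tubulin monoclonal plus FITC secondary and DAPI for nuclei; spindle and microtubule morphology by fluorescence microscopy.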

[25] = system: SNB-19; test: Cytotoxicity against human SNB19 cells; type: functional; outline: as §1
[26] = organism: Homo sapiens; test: Induction of microtubule depolymerization in human PC3 mitotic cells assessed as abnormal spindles at 2 uM after 24 hrs by DAPI staining-based immunofluorescence microscopic analysis; type: cell-based; outline: as §3
[27] = system: HCT-116; test: Cytotoxicity against human HCT116 cells; type: functional; outline: as §1
[28] = system: HCT-116; test: Cell cycle arrest in human HCT116 cells assessed as accumulation at S phase at 2 uM after 12 hrs by propidium iodide staining-based FACS analysis (reference value: 20.48 to 23.62 %); type: functional
[29] = system: DU-145; test: Cytotoxicity against human DU145 cells; type: functional; outline: as §1
[30] = system: HCT-116; test: Induction of apoptosis in human HCT116 cells after 24 hrs by AnnexinV-FITC/PI staining-based flow cytometry; type: functional, cell-based
[31] = organism: Homo sapiens; test: Induction of microtubule depolymerization in human PC3 mitotic cells assessed as abnormal spindles at 5 uM after 24 hrs by DAPI staining-based immunofluorescence microscopic analysis; type: cell-based; outline: as §3
[32] = system: HEK-293T; test: Inhibition of TNF-alpha induced NF-kapppaB activation in HEK293T cells at 2.50 uM incubated 1 hr prior to TNF-alpha addition measured after 18 hrs by luciferase reporter gene assay; type: cell-based; details: Homo sapiens; outline: as §2
[33] = organism: Homo sapiens; test: Induction of microtubule depolymerization in human PC3 interphase cells at 5 uM after 24 hrs by DAPI staining-based immunofluorescence microscopic analysis; type: cell-based; outline: as §3

Compound	GI50 [1] [µM]	inhibition [2] [%]	Activity [3] [%]	inhibition [4] [%]	Activity [5] [%]	GI50 [7] [µM]	Activity [8] [%]	Activity [9] [%]	Activity [10]	inhibition [11]	Activity [12] [%]	GI50 [13] [µM]	Activity [15] [%]	Activity [16] [%]	GI50 [17] [µM]	GI50 [18] [µM]	Activity [19] [%]	Activity [20] [%]	Activity [21]	Activity [22] [%]	further results
C=C1C(=O)C[C@H](OC(C)=O)[C@@]2(C)[C@@H](OC(C)=O)[C@H](OC(=O)c3ccccc3)C3=C(C)[C@@H](OC(=O)[C@H](O)[C@@H](NC(=O)c4ccccc4)c4ccccc4)C[C@@]3(C(C)(C)O)[C@@H](OC(C)=O)[C@H]12	1.29	27	8.54	37	2.82	1.86	5.87	55.02	Dose-dependent effect	Active	2.11	18.5	14	44.75	1.86	1.72	14.39	29.81	Dose-dependent effect	20.36	inhibition [6]: 14%; GI50 [14]: 0.65 µM; inhibition [23]: Dose-dependent effect; Activity [24]: Active; GI50 [25]: 33.7 µM; Activity [26]: Active; GI50 [27]: 1.28 µM; Activity [28]: 18.27%; GI50 [29]: 1.59 µM; Activity [30]: Dose-dependent effect
C=C1C(=O)C[C@H](OC(C)=O)[C@@]2(C)[C@@H](OC(C)=O)[C@H](OC(=O)c3ccccc3)C3=C(C)[C@@H](OC(=O)[C@H](O)[C@@H](NC(=O)OC(C)(C)C)c4ccccc4)C[C@@]3(C(C)(C)O)[C@@H](OC(C)=O)[C@H]12	1.33	9	4.93	12	5.24	1.88	5.72	51.25	Dose-dependent effect	Active	3.3	18.8	14.64	50.3	1.7	1.69	20.48	26.14	Dose-dependent effect	19.87	Activity [31]: Active; inhibition [32]: 28%; Activity [33]: Active; inhibition [23]: Dose-dependent effect; GI50 [25]: 27.5 µM; GI50 [27]: 1.12 µM; Activity [28]: 16.39%; GI50 [29]: 1.89 µM; Activity [30]: Dose-dependent effect
